# Assay outcomes (PubChem BioAssay)
# Shown are actives, neighbours in structure and some others; about 3.7% of the full set was active somewhere.
# HCV core dimer: HCV core protein dimerization inhibition. TR-FRET GST/Flag-core106 dimerization, 1536-well. 300,000 compounds, 0.33% hits. inhibition, % at 5 µM;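 active = inhibition above the mean of all tested compounds plus 3 SD, set per screening campaign, cut at about 45% in these data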
#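 Test system: GST/Flag-tagged HCV core106 proteins; Medium: KF-containing HEPES buffer, pH 7.45, DTT, CHAPS, BSA; Times: compound-protein-antibody incubation 4 h at 22.5 °C; Detection: TR-FRET 671 and 617 nm emission; Benchmarks: wells lacking GST-core106 and wells with excess unlabelled core106.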
# HCV NS3 hel inh: blocks Hepatitis C virus NS3 helicase unwinding; NS3 helicase DNA unwinding, Cy5 molecular beacon fluorescence; 290,000 compounds, 0.56% hits; inhibition, % at 10.9 µM;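 active = inhibition above the mean of all tested compounds plus 3 SD, set per campaign, cut at about 35% in these data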;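 also: 0% = DMSO wells and 100% = thioflavine S control wells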
#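 test system = hepatitis C virus NS3 helicase domain fragment enzyme | reagent = annealed dual-labelled DNA beacon duplex, ATP-started | times = 1 h at 25 °C | detection = Cy5 fluorescence, 0 and 60 min reads | read-out basis = percent inhibition from t60/t0 fluorescence ratio | control set = DMSO and thioflavine S | replication = one well per compound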
# TAAR1 ag: agonists of human TAAR1; 360,000 compounds, 0.99% hits; activation, % at 3 µM; Q96RJ0; CHO RD-HGA16 TAAR1, Fluo-8 calcium fluorescence; vehicle wells 0%, saturating PEA agonist 100%;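 active = activation above the mean activation of all test compounds in the run plus 3 SD, cut at about 38% in these data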
# Target sequence (Q96RJ0 whole entry, looked up): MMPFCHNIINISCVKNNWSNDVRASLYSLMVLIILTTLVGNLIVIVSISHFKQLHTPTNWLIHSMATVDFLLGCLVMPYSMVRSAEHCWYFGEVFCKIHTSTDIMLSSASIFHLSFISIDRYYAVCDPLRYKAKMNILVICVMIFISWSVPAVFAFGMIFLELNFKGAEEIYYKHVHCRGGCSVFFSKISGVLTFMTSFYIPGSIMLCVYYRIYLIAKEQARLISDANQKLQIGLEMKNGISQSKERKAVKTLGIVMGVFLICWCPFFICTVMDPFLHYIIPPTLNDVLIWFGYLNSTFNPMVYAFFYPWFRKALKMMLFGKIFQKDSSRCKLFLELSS
#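 Signal – calcium-sensitive Fluo-8 signal, excitation 470-495, emission 515-575 nm · System – RD-HGA16 (CHO) cells co-expressing Gα16 and hTAAR1 · Incubation – 17-24 h seeding, 75 min 37 °C dye, 30 min RT · Compound dosing – 3 µM single concentration · Repeats – no replicates (n 1)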
# TAAR1 antagonist: antagonists of human TAAR1; Q96RJ0; CHO RD-HGA16 TAAR1, Fluo-8 calcium fluorescence, antagonist; inhibition, % at 3 µM; 360,000 compounds, 1.5% hits;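 active = inhibition above a per-plate cutoff, the mean inhibition of test compounds on that plate plus 3 SD, cut at about 49% in these data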;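 also: 0% = DMSO plus EC80 beta-PEA response and 100% = DMSO alone without agonist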
#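 Test system – hTAAR1-expressing CHO RD-HGA16 cells, Gα16-coupled · Reagent – β-PEA at EC80 concentration, post-compound challenge · Compound dosing – 3 µM, single point · Timing – 140 s kinetic read after compound, 140 s after agonist · Detection – Fluo-8 intracellular calcium dye fluorescence, real-time kinetic reads · Control set – DMSO and EC80 PEA controls · Repeats – n of 1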
# rCAG RNA binder: binds r(CAG) RNA repeats | r(CAG) RNA repeat, TO-PRO-1 dye displacement fluorescence | inhibition, % at 3 µM | 370,000 compounds, 1.3% hits;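 active = inhibition above the plate cutoff, the mean of all test compounds on that plate plus 3 SD, cut at about 35% in these data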;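 also: 0% = DMSO alone and 100% = 100 µM mitoxantrone as full dye displacement; higher means more dye released from RNA so lower well fluorescence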
# Active calls of the source: *; . = no result given.
SMILES,HCV core dimer,HCV NS3 hel inh,TAAR1 ag,TAAR1 antagonist,rCAG RNA binder
CC(=O)c1ccc([C@H](O)[C@@H](C(=O)N(C)c2ccccc2)C2CC2)cc1,.,.,.,.,2.2
CCCCCCCCCn1c2c(c(=N)c3c1CCC3)CCCC2,.,-67.1,.,.,.
Nc1ccc2c(c1)C/C(=C/c1ccco1)C2=O,93.7*,33.4,2.2,-21.2,31.6
COc1ccc(OCCC(=O)OCC(=O)NCc2ccco2)cc1,85.2*,16.0,-1.4,1.6,1.7
Cc1ccc(C)c(C(O)c2ncc(-c3ccccc3)[nH]2)c1 (stereo not drawn),.,.,5.8,-14.1,1.0
COCC(C)NC(=O)CSc1nc2ccccc2c(=O)n1CCc1ccc(S(N)(=O)=O)cc1 (stereo not drawn),-3.5,-4.6,12.6,54.3*,0.7
COc1cccc(NC(=O)Cc2ccccc2)c1,-7.3,0.7,9.1,17.2,0.1
CC(=O)c1ccc(N2CCN(c3ccccc3O)CC2)c([N+](=O)[O-])c1,14.2,-3.0,15.7,50.9*,3.4
CCN(CC)C(=O)c1ccc2c(c1)NC(=O)C(C)(C)O2,.,.,.,.,2.7
CN(c1ccccc1)S(=O)(=O)c1ccc(NC(=O)c2nc(S(C)(=O)=O)ncc2Cl)cc1,13.3,-16.4,18.2,48.9*,6.0
COc1cccc(N2CCN(C(=O)CCc3nnc4ccc(N5CCCC5)nn34)CC2)c1,2.2,-5.0,2.2,2.4,-5.4
CCOC(=O)c1c(C)[nH]c(C)c1C(=O)CSc1nc2ccccc2n1CC,-7.9,-15.4,15.0,49.1*,3.3
N/C(=N\OC(=O)COc1ccc2ccccc2c1)c1ccccn1,-7.6,-2.6,48.4*,22.9,-3.1
CC(C)c1ccc(-c2nn(-c3ccccc3)cc2C2C(C#N)=C(N)OC3=C2C(=O)CC(C)(C)C3)cc1 (stereo not drawn),48.0*,30.5,3.9,2.2,26.9
COC(=O)[C@H](CC(C)C)N(Cc1cn(CC2CCCCC2)nn1)S(=O)(=O)c1ccccc1Br,.,.,.,.,3.8
N#C/C(=C/c1ccc(-c2ccccc2)o1)c1nc(-c2cccs2)cs1,1.7,7.0,34.0,55.0*,3.7
CCOc1ccc(C2C(C#N)=C(N)N(c3sc4c(c3C#N)CCCC4)C3=C2C(=O)CCC3)cc1 (stereo not drawn),55.3*,2.3,7.9,-6.0,13.0
COc1cc(CCN(C(=O)c2cc3ccccc3[nH]2)C(C)c2nc3ccccc3[nH]2)cc(OC)c1 (stereo not drawn),.,.,2.1,64.7*,6.9
CC1(c2ccc(OC(F)F)cc2)NC(=O)N(CC(=O)NC2CCCCC2)C1=O (stereo not drawn),3.5,-6.5,20.2,9.5,-5.3
C[C@@]12C(=O)N(c3ccccc3)C(=O)N1[C@@H]1c3ccccc3OC[C@@H]1[C@H]2c1ccccc1,.,.,6.2,54.7*,-2.1
O=C(CSc1nnc(-c2ccccc2)n1-c1ccccc1)Nc1ccccc1-c1ccccc1,.,.,.,.,0.8
CN[C@@H]1CC[C@H](c2ccc(Cl)c(Cl)c2)c2ccccc21,.,-68.5,44.6*,5.8,11.4
O=C(c1cccs1)n1ccc2ccc(-c3ccc4ccn(Cc5ccccc5)c4c3)cc21,.,.,.,.,20.0
C=CCN1C(=O)[C@H](CC(=O)N2CCC(c3ccccc3)CC2)[C@@]2(C(=O)OCC)CCCC=C12,.,.,.,.,0.6
O=C(NCc1ccccc1)c1ccc(CO)cc1,.,.,.,.,3.0
SMILES,HCV core dimer,HCV NS3 hel inh,TAAR1 ag,TAAR1 antagonist,rCAG RNA binder
CCOC(=O)Cc1csc(NC(=O)C(C)c2ccc([N+](=O)[O-])cc2)n1 (stereo not drawn),-7.2,3.6,49.7*,20.1,-0.3
Cc1ccc(-n2ncc3c(N4CCN(c5ccccc5)CC4)ncnc32)c(C)c1,-1.0,0.1,12.2,62.4*,-6.9
O=C(OCCN1CCCC12CCC(c1ccccc1)CC2)c1ccccc1 (stereo not drawn),.,.,.,.,0.9
Cc1cc(-c2csc(NC(=O)c3ccc(C#N)cc3)n2)c(C)n1Cc1ccccc1,51.6*,32.5,0.9,13.0,13.5
O=C(Nc1ccc([N+](=O)[O-])cc1)c1cc2ccccc2nc1Cl,3.6,-5.3,9.2,51.4*,4.7
CCOc1cc(CNC2CCCC2)cc(Cl)c1OCc1ccc(F)cc1,-9.9,-14.2,39.8*,16.0,9.6
CCOC(=O)C1=NOC(C(=O)Nc2cc(C)cc(C)c2)(C(=O)C2CC2)C1 (stereo not drawn),.,.,.,.,-0.8
C=CCn1c(=O)/c(=C/c2ccc(O)cc2)s/c1=C(/C#N)c1nnc2n1CCCCC2,1.8,-6.2,24.4,18.4,-16.5
Cc1cccc(NC(=O)CSc2ncnc3sc4c(c23)CCCC4)c1,.,.,.,.,5.9
Cc1[nH]n(-c2ccccc2)c(=O)c1N=Nc1nccs1,-15.7,10.0,41.9*,7.8,10.2
CC[n+]1c(/C=C/C=C/N(C(C)=O)c2ccccc2)sc2ccccc21,-2.2,1.6,-4.6,102.4*,8.2
CCOc1cc(/C=C2\C(=O)N(c3nc(-c4ccc(Br)cc4)cs3)N=C2c2ccccc2)ccc1O,54.6*,20.3,.,.,.
C=CCSc1n[nH]c(-c2ccccc2)n1,-9.7,4.4,10.0,-4.6,-1.8
CCOC(=O)N1CCN(C2OC(=O)c3ccccc32)CC1 (stereo not drawn),-6.3,-1.9,37.6*,-6.3,-1.6
CC1(c2nnnn2-c2ccc3c(c2)OCCO3)CSCC(=O)N1CCc1c[nH]c2ccccc12 (stereo not drawn),.,.,.,.,12.2
Cc1ccccc1-c1cc(C(=O)N2CCCC2)c2ccccc2n1,52.7*,19.8,0.8,-11.6,6.5
COc1ccc(-c2noc(CCC(=O)N3CCN(c4cccc(OC)c4)CC3)n2)cc1,.,.,10.8,52.7*,1.9
CCOC(=O)Cc1csc(NC(=O)c2sc3nc4ccc(CC)cc4cc3c2N)n1,0.4,24.9,4.9,21.0,44.2*
Cc1cccc(NC(=S)NNC(=O)c2cccc([N+](=O)[O-])c2)c1,-0.5,-3.0,5.9,-13.0,19.4
